ChEMBL document CHEMBL1811823, “Quinazolinone linked pyrrolo[2,1-c][1,4]benzodiazepine (PBD) conjugates: Design, synthesis and biological evaluation as potential anticancer agents” (2010)
Activity calls are given as the source filed them. No cut-off for these calls is given here.

Legend:
[1] = system: CCRF-CEM; test: Growth inhibition of human CCRF-CEM cells by NCI anti-cancer screening method; format: functional
[2] = system: NCI-H226; test: Growth inhibition of human NCI-H226 cells by NCI anti-cancer screening method; format: functional
[3] = system: A549; test: Growth inhibition of human A549 cells by NCI anti-cancer screening method; format: functional
[4] = system: SR; test: Growth inhibition of human SR cells by NCI anti-cancer screening method; format: functional
[5] = system: NCI; test: Growth inhibition of human […] cells by NCI anti-cancer screening method; format: functional
[6] = system: MOLT-4; test: Growth inhibition of human MOLT4 cells by NCI anti-cancer screening method; format: functional
[7] = system: K562; test: Growth inhibition of human K562 cells by NCI anti-cancer screening method; format: functional
[8] = system: NCI-H522; test: Growth inhibition of human NCI-H522 cells by NCI anti-cancer screening method; format: functional
[9] = system: HCC 2998; test: Growth inhibition of human HCC2998 cells by NCI anti-cancer screening method; format: functional
[10] = system: HCT-116; test: Growth inhibition of human HCT116 cells by NCI anti-cancer screening method; format: functional
[11] = system: LOX IMVI; test: Growth inhibition of human LOXIMVI cells by NCI anti-cancer screening method; format: functional
[12] = system: Malme-3M; test: Growth inhibition of human MALME-3M cells by NCI anti-cancer screening method; format: functional
[13] = system: M14; test: Growth inhibition of human M14 cells by NCI anti-cancer screening method; format: functional
[14] = system: OVCAR-3; test: Growth inhibition of human OVCAR3 cells by NCI anti-cancer screening method; format: functional
[15] = system: OVCAR-4; test: Growth inhibition of human OVCAR4 cells by NCI anti-cancer screening method; format: functional
[16] = system: A498; test: Growth inhibition of human A498 cells by NCI anti-cancer screening method; format: functional
[17] = system: SN12C; test: Growth inhibition of human SN12C cells by NCI anti-cancer screening method; format: functional
[18] = system: MCF7; test: Growth inhibition of human MCF7 cells by NCI anti-cancer screening method; format: functional
[19] = system: NCI/ADR-RES; test: Growth inhibition of human NCI/ADR-RES cells by NCI anti-cancer screening method; format: functional
[20] = system: NCI; test: Growth inhibition of human Hs 578T cells by NCI anti-cancer screening method; format: functional
[21] = system: MDA-MB-435; test: Growth inhibition of human MDA-MB-435 cells by NCI anti-cancer screening method; format: functional
[22] = system: DU-145; test: Growth inhibition of human DU145 cells by NCI anti-cancer screening method; format: functional
[23] = system: SK-MEL-5; test: Growth inhibition of human SK-MEL-5 cells by NCI anti-cancer screening method; format: functional
[24] = system: A-375; test: Cytotoxicity against human A375 cells assessed as cell viability after 24 hrs by MTT assay; format: functional
Procedure, shortened: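 A375 cells seeded at 10,000/well, incubated overnight, then treated for 24 h. MTT added at 10% of culture volume for 2 h at 37 °C. Formazan dissolved in 20% SDS/50% DMF overnight at 37 °C; absorbance read at 570 nm against a medium blank. Viability expressed as percent of untreated cells.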

[25] = system: A-375; test: Cell cycle arrest in human A375 cells assessed as decrease in G2/M phase at 4 uM after 24 hrs by propidium iodide staining based flow cytometry; format: functional; set-up: scale not given: the % may be the effect or the level left
Procedure, shortened: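 A375 melanoma cells (DMEM, 10% FCS, 37 °C, 5% CO2) seeded at 5×10^5 per dish and grown 24 h, then exposed to 0–4 µM for 24 h. Harvested with trypsin-EDTA, fixed in ice-cold 70% ethanol, RNase A treated (1 mg/ml, 37 °C, 30 min), stained with propidium iodide and analysed by flow cytometry for phase distribution.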

[26] = system: A-375; test: Decrease in CDK2 protein expression in human A375 cells at 4 uM after 24 hrs by Western blot; format: functional, cell-based
Procedure, shortened: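 A375 cells treated at 4 µM for 24 h, lysed, protein quantified by Bradford. 30 µg/lane run on 12% SDS-PAGE and transferred to PVDF. Blocked 2 h in TBST with 5% blocker. Probed with rabbit polyclonal CDK2 antibody (1:500) overnight at 4 °C, then HRP secondary (1:2000) 1 h. Chemiluminescent detection; β-tubulin loading control; untreated and DMSO controls.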

[27] = system: A-375; test: Increase in cytochrome C release in human A375 cells at 4 uM after 24 hrs by Western blot; format: functional, cell-based
Procedure, shortened: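 Western blot of A375 cell lysates after 24 h exposure at 4 µM, with 30 µg protein/lane on 12% SDS-PAGE and transfer to PVDF. Probed overnight at 4 °C with anti-cytochrome c (1:500), then HRP secondary and chemiluminescence. β-actin was the loading control; untreated and DMSO-only cells served as controls.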

[28] = system: A-375; test: Increase in active caspase-3 protein level in human A375 cells at 4 uM after 24 hrs by Western blot; format: functional, cell-based
Procedure, shortened: (§1)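 A375 cells were exposed 24 h at 4 µM. Lysates (30 µg/lane) were run on 12% SDS-PAGE and transferred to PVDF, then probed overnight at 4 °C with anti-cleaved caspase-3 (1:200, detects 21 kDa) or anti-PARP (1:2000, detects 113 and 85 kDa). HRP secondary and chemiluminescence were used. β-tubulin was the loading control; untreated and DMSO controls were included.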

[29] = system: A-375; test: Increase in active PARP cleavage product (85kDa) level in human A375 cells at 4 uM after 24 hrs by Western blot; format: functional, cell-based; procedure, shortened: as §1
[30] = system: A-375; test: Decrease in Bcl-2 mRNA expression in human A375 cells at 4 uM after 24 hrs by RT-PCR

Compound `COc1cc2c(cc1OCCCCCOc1ccc(-n3c(C)nc4ccccc4c3=O)cc1)N=C[C@@H]1CCCN1C2=O` has a GI50 [1] of 160 nM, a GI50 [2] of 160 nM and a GI50 [3] of 230 nM. It also gave a GI50 [4] of 110 nM, a GI50 [5] of 190 nM and a GI50 [6] of 190 nM. It also gave a GI50 [7] of 60 nM, a GI50 [8] of 120 nM and a GI50 [9] of 260 nM. The GI50 [10] was 150 nM, the GI50 [11] was 150 nM and the GI50 [12] was 230 nM. For the same compound, the GI50 [13] was 170 nM, the GI50 [14] was 200 nM and the GI50 [15] was 370 nM. It also gave a GI50 [16] of 160 nM, a GI50 [17] of 240 nM and a GI50 [18] of 170 nM. It also gave a GI50 [19] of 1730 nM, a GI50 [20] of 160 nM and a GI50 [21] of 160 nM. For the same compound, the GI50 [22] was 260 nM, the GI50 [23] was 160 nM and the Activity [24] was 49.01%. The Activity [25] was 9.15%, the Activity [26] was “Active” and the Activity [27] was “Active”. For the same compound, the Activity [28] was “Active”, the Activity [29] was “Active” and the “Decrease in Bcl-2 mRNA expression” value [30] was “Active”.
